Experiments:
[1] = target: Sodium-dependent serotonin transporter (Homo sapiens, UniProt P31645); experiment: Displacement of [125I]RTI55 from SERT
Outline: (§1)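 [125I]RTI-55 at 0.01 nM (s.a. 2200 Ci/mmol) competitive binding. Drugs and blocker in 55.2 mM sodium phosphate pH 7.4 with 1 mg/mL BSA. Radioligand in the same buffer with chymostatin 25 μg/mL, leupeptin 25 μg/mL, EDTA 100 μM and EGTA 100 μM. Triplicate incubation for 18–24 h at 4 °C (equilibrium), 1 mL final volume. Ki derived.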

[2] = Ratio of Ki for SERT to Ki for DAT
Outline: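 SERT Ki divided by DAT Ki. Both come from [125I]RTI-55 (0.01 nM) binding in pH 7.4 sodium phosphate/BSA buffer with protease inhibitors, run in triplicate for 18–24 h at 4 °C.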

[3] = target: Sodium-dependent dopamine transporter (Homo sapiens, UniProt Q01959); experiment: Displacement of [125I]RTI55 from DAT; outline: as §1
Sequence of Sodium-dependent dopamine transporter (Q01959 whole entry): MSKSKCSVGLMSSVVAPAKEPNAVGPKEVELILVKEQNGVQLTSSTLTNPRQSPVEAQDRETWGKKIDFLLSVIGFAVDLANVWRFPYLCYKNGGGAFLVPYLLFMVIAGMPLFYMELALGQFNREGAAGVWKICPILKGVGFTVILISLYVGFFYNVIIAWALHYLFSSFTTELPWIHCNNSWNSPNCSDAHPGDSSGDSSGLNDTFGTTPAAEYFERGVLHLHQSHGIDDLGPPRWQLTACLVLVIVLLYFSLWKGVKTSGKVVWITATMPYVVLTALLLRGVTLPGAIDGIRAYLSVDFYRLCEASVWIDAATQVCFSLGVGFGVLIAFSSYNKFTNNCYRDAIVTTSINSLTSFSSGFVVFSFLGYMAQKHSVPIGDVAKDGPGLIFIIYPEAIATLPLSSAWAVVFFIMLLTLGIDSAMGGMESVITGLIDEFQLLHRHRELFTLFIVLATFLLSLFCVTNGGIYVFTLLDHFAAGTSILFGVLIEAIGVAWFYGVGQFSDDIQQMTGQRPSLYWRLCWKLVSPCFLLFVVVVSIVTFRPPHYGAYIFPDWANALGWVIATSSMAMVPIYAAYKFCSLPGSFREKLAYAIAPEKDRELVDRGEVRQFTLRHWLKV

Sequence of Sodium-dependent serotonin transporter (P31645 whole entry): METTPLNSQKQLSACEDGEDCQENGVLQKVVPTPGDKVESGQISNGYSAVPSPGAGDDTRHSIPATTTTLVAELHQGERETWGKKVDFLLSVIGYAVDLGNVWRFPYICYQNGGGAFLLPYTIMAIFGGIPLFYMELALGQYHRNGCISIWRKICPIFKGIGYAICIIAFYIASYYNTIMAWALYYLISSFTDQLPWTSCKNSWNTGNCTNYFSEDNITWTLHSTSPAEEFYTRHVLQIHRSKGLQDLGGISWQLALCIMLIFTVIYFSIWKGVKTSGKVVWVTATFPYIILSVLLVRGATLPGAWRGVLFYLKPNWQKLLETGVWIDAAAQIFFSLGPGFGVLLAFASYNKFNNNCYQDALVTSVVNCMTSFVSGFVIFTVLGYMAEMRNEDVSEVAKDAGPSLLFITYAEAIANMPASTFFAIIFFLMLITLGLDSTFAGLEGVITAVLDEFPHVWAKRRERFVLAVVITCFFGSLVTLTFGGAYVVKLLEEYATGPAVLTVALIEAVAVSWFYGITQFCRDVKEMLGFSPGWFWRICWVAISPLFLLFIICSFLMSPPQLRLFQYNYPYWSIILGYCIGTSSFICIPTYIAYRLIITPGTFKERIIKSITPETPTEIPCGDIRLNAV

Row | Structure (SMILES) | Ki [1] | Ratio Ki [2] | Ki [3]
1 | C=C(CCN1CCN(CCOC(c2ccc(F)cc2)c2ccc(F)cc2)CC1)c1ccccc1 | 190 nM | 11 | 
2 | O[C@@H](Cc1ccccc1)CN1CCN(CCOC(c2ccccc2)c2ccccc2)CC1 | 2200 nM | 957 | 2.3 nM
3 | C=C(CCN1CCN(CCOC(c2ccccc2)c2ccccc2)CC1)c1ccccc1 | 1800 nM | 59 | 
4 | CO[C@@H](Cc1ccccc1)CN1CCN(CCOC(c2ccc(F)cc2)c2ccc(F)cc2)CC1 | 220 nM | 8 | 
5 | O=C(Cc1ccccc1)CN1CCN(CCOC(c2ccccc2)c2ccccc2)CC1 | 2500 nM | 250 | 
6 | CC(O)(CCN1CCN(CCOC(c2ccc(F)cc2)c2ccc(F)cc2)CC1)c1ccccc1 (centres undefined) | 150 nM | 39 | 
7 | CC(Cc1ccccc1)CN1CCN(CCOC(c2ccc(F)cc2)c2ccc(F)cc2)CC1 (single isomer, unassigned; (-)) [listing 1 of 2 here] |  | 11 | 
8 | Fc1ccc(C(OCCN2CCN(C[C@H](F)Cc3ccccc3)CC2)c2ccc(F)cc2)cc1 | 540 nM | 25 | 
9 | FC[C@@H](Cc1ccccc1)N1CCN(CCOC(c2ccc(F)cc2)c2ccc(F)cc2)CC1 | 190 nM | 2 | 
10 | CC(O)(Cc1ccccc1)CN1CCN(CCOC(c2ccccc2)c2ccccc2)CC1 (centres undefined) | 2000 nM | 14 | 
11 | O=C(CN1CCN(CCOC(c2ccccc2)c2ccccc2)CC1)c1ccccc1 | 1400 nM | 3 | 
12 | N[C@@H](Cc1ccccc1)CN1CCN(CCOC(c2ccc(F)cc2)c2ccc(F)cc2)CC1 | 88 nM | 2 | 
13 | CC(O)(CCN1CCN(CCOC(c2ccccc2)c2ccccc2)CC1)c1ccccc1 (centres undefined) | 1800 nM | 254 | 
14 | Fc1ccc(C(OCCN2CCN(CCc3ccccc3)CC2)c2ccc(F)cc2)cc1 | 36 nM | 5 | 8 nM
15 | CC(Cc1ccccc1)CN1CCN(CCOC(c2ccc(F)cc2)c2ccc(F)cc2)CC1 (stereo in doubt; (+)-7) [listing 1 of 2 here] |  | 7 | 
16 | CC(Cc1ccccc1)CN1CCN(CCOC(c2ccc(F)cc2)c2ccc(F)cc2)CC1 (stereo in doubt; (+)-7) [listing 2 of 2 here] | 120 nM |  | 
17 | O=C(Cc1ccccc1)CN1CCN(CCOC(c2ccc(F)cc2)c2ccc(F)cc2)CC1 | 250 nM | 38 | 
18 | N[C@H](Cc1ccccc1)CN1CCN(CCOC(c2ccc(F)cc2)c2ccc(F)cc2)CC1 | 22 nM | 1 | 
19 | FC[C@H](Cc1ccccc1)N1CCN(CCOC(c2ccc(F)cc2)c2ccc(F)cc2)CC1 | 110 nM | 0.8 | 
20 | CC(Cc1ccccc1)CN1CCN(CCOC(c2ccc(F)cc2)c2ccc(F)cc2)CC1 (single isomer, unassigned; (-)) [listing 2 of 2 here] | 190 nM |  | 
21 | O=C(CN1CCN(CCOC(c2ccc(F)cc2)c2ccc(F)cc2)CC1)c1ccccc1 | 88 nM | 2 | 
22 | C=C(Cc1ccccc1)CN1CCN(CCOC(c2ccc(F)cc2)c2ccc(F)cc2)CC1 | 430 nM | 4 | 
23 | O[C@H](Cc1ccccc1)CN1CCN(CCOC(c2ccc(F)cc2)c2ccc(F)cc2)CC1 | 160 nM | 13 | 12 nM
24 | CO[C@H](Cc1ccccc1)CN1CCN(CCOC(c2ccc(F)cc2)c2ccc(F)cc2)CC1 | 250 nM | 9 | 
25 | CC(O)(Cc1ccccc1)CN1CCN(CCOC(c2ccc(F)cc2)c2ccc(F)cc2)CC1 (centres undefined) | 310 nM | 6 | 
26 | C=C(Cc1ccccc1)CN1CCN(CCOC(c2ccccc2)c2ccccc2)CC1 | 3300 nM | 8 | 
27 | Fc1ccc(C(OCCN2CCN(C[C@@H](F)Cc3ccccc3)CC2)c2ccc(F)cc2)cc1 | 290 nM | 109 | 
28 | O[C@H](Cc1ccccc1)CN1CCN(CCOC(c2ccccc2)c2ccccc2)CC1 | 1800 nM | 72 | 25 nM
29 | O[C@@H](Cc1ccccc1)CN1CCN(CCOC(c2ccc(F)cc2)c2ccc(F)cc2)CC1 | 230 nM | 307 | 0.75 nM

From ChEMBL document CHEMBL1149914 (J Med Chem, 2008)
